pKi: −log10 of the molar value.
How the values were obtained:
[1] = target: Mu-type opioid receptor (Cavia porcellus) (UniProt P97266); assay: Antagonist activity at mu opioid receptor in guinea pig longitudinal muscle myenteric plexus assessed as inhibition of DAMGO-induced twitch tension at 1 uM after 10 mins; assay type: functional
How it was run: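 Isolated guinea-pig myenteric plexus-longitudinal muscle was stimulated electrically at 0.1 Hz with a 1 ms pulse width at supramaximal voltage, then washed and rested for 20 min. Kappa antagonist nor-binaltorphimine (1 µM, 10 min) and captopril (1 µM) were added. Test compound was added once twitches plateaued, and 10 min later a cumulative DAMGO dose response was built (3 min contact, 1 min recording per concentration).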

[2] = Displacement of [3H]DPDPE from delta opioid receptor in dog brain after 90 mins by scintillation counting; design: species or system Canis lupus familiaris
[3] = Displacement of [3H]U-69,593 from kappa opioid receptor in dog brain after 90 mins by scintillation counting; design: species or system Canis lupus familiaris
[4] = Displacement of [3H]DAMGO from mu opioid receptor in dog brain after 90 mins by scintillation counting; design: species or system Canis lupus familiaris
Mu-type opioid receptor [5] = target: T1, Mu-type opioid receptor (Homo sapiens, UniProt P35372); assay: Antagonist activity at human mu opioid receptor by GTP-gamma S binding assay
T1 sequence (P35372 whole entry): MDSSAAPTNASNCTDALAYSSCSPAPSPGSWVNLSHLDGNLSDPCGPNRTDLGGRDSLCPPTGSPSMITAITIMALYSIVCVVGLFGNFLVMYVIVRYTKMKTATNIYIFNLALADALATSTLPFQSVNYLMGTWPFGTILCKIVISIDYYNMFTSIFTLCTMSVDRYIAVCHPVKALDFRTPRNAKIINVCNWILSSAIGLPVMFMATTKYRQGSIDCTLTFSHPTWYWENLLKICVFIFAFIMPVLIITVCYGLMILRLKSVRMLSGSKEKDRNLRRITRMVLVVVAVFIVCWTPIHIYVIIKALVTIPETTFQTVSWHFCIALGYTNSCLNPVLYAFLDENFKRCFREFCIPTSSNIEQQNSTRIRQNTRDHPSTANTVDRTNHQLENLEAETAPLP

Mu-type opioid receptor [6] = target: T1, Mu-type opioid receptor; assay: Displacement of [3H]DAMGO from human mu opioid receptor
How it was run: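 Human μ receptor filter-binding assay using [3H]DAMGO as the radioligand; Ki derived from displacement.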

Mu-type opioid receptor (Cavia porcellus), sequence (P97266 whole entry): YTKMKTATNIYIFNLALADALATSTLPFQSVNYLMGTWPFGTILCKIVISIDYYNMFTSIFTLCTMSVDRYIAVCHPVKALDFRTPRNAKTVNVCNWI

Compound	inhibition [1]	pKi [2]	pKi [3]	pKi [4]	pKi (Mu-type opioid receptor [5])	pKi (Mu-type opioid receptor [6])
CCCCCCN1C[C@@H]2[C@H](C1)[C@@]2(C)c1cccc(NS(=O)(=O)CCOC)c1	> 10%	6.33	6.76	8.00	–	–
CCCCCCN1C[C@@H]2[C@H](C1)[C@@]2(CCC)c1cccc(NS(C)(=O)=O)c1	< 10%	7.18	6.48	8.00	–	–
CCCCCCN1C[C@@H]2[C@H](C1)[C@]2(c1cccc(NS(C)(=O)=O)c1)C(C)C	32%	6.51	7.32	8.52	–	–
CCCCCCN1C[C@@H]2[C@H](C1)[C@@]2(CC)c1cccc(NS(C)(=O)=O)c1	–	< 5.00	5.87	7.30	–	–
CCCCCCN1C[C@@H]2[C@H](C1)[C@@]2(C)c1cccc(NS(=O)(=O)C(C)C)c1	18%	5.80	6.10	7.85	–	–
C[C@]1(c2cccc(NS(C)(=O)=O)c2)[C@@H]2CN(CC3Cc4ccccc4C3)C[C@@H]21	< 10%	6.42	7.29	9.26	9.52	9.09
CCS(=O)(=O)Nc1cccc([C@@]2(C)[C@@H]3CN(CCCc4ccccc4)C[C@@H]32)c1	–	5.54	6.66	7.43	–	–
C[C@]1(c2cccc(NS(C)(=O)=O)c2)[C@@H]2CN(CCCc3ccccc3)C[C@@H]21	< 10%	6.74	7.03	8.39	8.46	–
CC[C@]1(c2cccc(NS(C)(=O)=O)c2)[C@@H]2CN(CC(O)Cc3ccccc3)C[C@@H]21 (stereo not given in full)	–	6.23	7.15	8.59	8.60	8.18
CC[C@]1(c2cccc(NS(C)(=O)=O)c2)[C@@H]2CN(CC3Cc4ccccc4C3O)C[C@@H]21 (stereo not given in full)	–	7.72	8.35	10.15	10.10	10.00
CCCCCCN1C[C@@H]2[C@H](C1)[C@@]2(C)c1cccc(NS(=O)(=O)c2cccnc2)c1	–	< 5.00	5.82	7.15	–	–
CC[C@]1(c2cccc(NS(C)(=O)=O)c2)[C@@H]2CN(CCCc3ccccc3)C[C@@H]21	< 10%	7.10	7.17	8.82	–	–
CCCCCCN1C[C@@H]2[C@H](C1)[C@@]2(C)c1cccc(NS(=O)(=O)CCC)c1	–	< 5.00	5.88	6.98	–	–
CC[C@]1(c2cccc(NS(C)(=O)=O)c2)[C@@H]2CN(CC3Cc4ccccc4C3)C[C@@H]21	–	7.54	7.66	9.70	–	–
CCCCCCN1C[C@@H]2[C@H](C1)[C@@]2(C)c1cccc(NS(C)(=O)=O)c1	< 10%	6.06	6.57	7.85	–	–
